Screening results: PubChem BioAssay, several laboratories
An excerpt weighted towards active compounds, which were near 2.3% of everything screened.
UBC13 inh: human UBC13 polyubiquitination inhibition | UBC13 polyubiquitin chain formation, TR-FRET | actives 0.47% (n = 330,000) | inhibition, % at 20 µM | AID 485273; in the data active = inhibition above about 45%, passing the limit was not always enough
PP5 primary: PP5 (human) phosphatase inhibition | P53041 | purified PP5c, OMFP substrate fluorescence | inhibition, % at 6.7 µM | actives 0.18% (n = 320,000) | AID 1987;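 active = inhibition above the campaign's mean inhibition across all tested compounds plus 3 SD, cut at about 9.5% in these data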;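 also: 0% = DMSO only and 100% = 100 µM cantharidin control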
PREPL inh: human PREPL enzyme inhibition; Q4J6C6; recombinant PREPL, fluorescence polarization activity-based probe; inhibition, % at 5.96 µM; actives 0.68% (n = 320,000); AID 2751; in the data active = inhibition above about 43%;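 also: 0% = enzyme with DMSO and 100% = wells lacking enzyme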
Fh CTSL1 inh: cathepsin L1 inhibition, PFM18AAP counter-screen; AID 1906; recombinant F. hepatica cathepsin L1, Z-Leu-Arg-MCA fluorescence; inhibition, % at 5.96 µM; actives 0.49% (n = 300,000);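 active = inhibition above the mean of all tested compounds plus 3 SD, set per screening campaign, cut at about 17% in these data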;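 also: 0% = plate median of test compound wells and 100% = 1 µM Z-Phe-Ala-diazomethylketone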
PP1 counter: blocks human PP1-alpha phosphatase, a PP5 counter-screen | actives 0.9% (n = 320,000) | inhibition, % at 6.7 µM | P62136 | purified PP1alpha, OMFP fluorescence;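 active = inhibition above the mean inhibition of all tested compounds plus 3 SD, computed separately for each screening campaign, cut at about 15% in these data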
UCH37 DUB inh: blocks the human deubiquitinase UCH37. Q9Y5K5. purified proteasome/UCH37, Ub-AMC cleavage fluorescence. inhibition, % (concentration not given with the values). actives 0.33% (n = 330,000);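 active = mean inhibition over replicate wells above about 20%, limit read from the data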;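 also: 0% = compound-free wells with enzyme and 100% = wells lacking proteasome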
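Material: Human UCH37 enzyme supplied as purified proteasome complex | Schedule: 30 min preincubation with enzyme, 25 min cleavage at room temperature | Detection: AMC fluorescence 355/460 nm | Measure: % inhibition of Ub-AMC cleavage fluorescence | Controls: Wells without proteasome as full block, compound-free enzyme plus substrate as uninhibited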
PP5 inh confirm: confirmation of human PP5 phosphatase inhibitors. shares compounds with PP5 primary. Purified PP5, fluorogenic phosphatase substrate, fluorescence. inhibition, % at 6.7 µM. actives 22% (n = 460); in the data active = inhibition above about 9.5%
PP1 counter 3x: counter-screen for PP5 inhibitors: human PP1 phosphatase inhibition; shares compounds with PP5 primary; inhibition, % at 6.7 µM; actives 4% (n = 460); PP1 enzyme, fluorescent phosphatase substrate; AID 2355; in the data active = inhibition above about 16%
* marks the source's active call; other numbers are inactive results; nt = not tested or not shown.

SMILES	UBC13 inh	PP5 primary	PREPL inh	Fh CTSL1 inh	PP1 counter	UCH37 DUB inh	PP5 inh confirm	PP1 counter 3x
NC(=S)NN=Cc1ccccc1O	nt	nt	nt	nt	nt	-48.9	nt	nt
CCc1c(C(=O)NCCc2ccc(OC)c(OC)c2)[nH]c(C)c1C(C)=O	-3.1	12.5*	10.5	-1.5	0.3	1.5	-6.1	-4.0
O=C(Nc1ccc(Br)cc1)c1cccn1-c1ncc(C(F)(F)F)cc1Cl	-2.9	10.5*	-8.8	-2.9	10.6	2.0	6.0	4.5
Fc1ccc(NN=C/C=C/c2ccccc2)c(F)c1	nt	nt	nt	nt	nt	1.0	nt	nt
CCOC(=O)N1CCN(C(=O)c2cccn3c(=O)c4cc(Cl)ccc4nc23)CC1	8.4	11.1*	4.4	0.4	0.6	-336.2	-5.4	-4.8
COC(=O)c1[nH]c(C)c(/C(O)=C2\C(=O)C(=O)N(CCN3CCOCC3)C2c2ccccc2OC)c1C (stereo not given)	-20.3	10.8*	4.9	2.0	2.4	11.8	0.7	-0.3
Cc1cc(-c2n[nH]c(=S)n2N=Cc2sccc2C)n[nH]1	nt	nt	nt	nt	nt	5.2	nt	nt
O=C(COc1cccnc1[N+](=O)[O-])c1ccc(Cl)s1	-1.7	10.7*	7.3	-1.4	7.8	4.0	-4.2	1.8
CC(C)C[C@H](NC(=O)c1[nH]cnc1C(=O)N[C@@H](C)C(=O)OC(C)(C)C)C(=O)OC(C)(C)C	-3.3	10.8*	10.2	5.6	9.5	1.7	6.8	7.5
CCOc1ccc2nc(N3C(=O)C(O)=C(C(=O)c4ccco4)C3c3ccco3)sc2c1 (stereo not given)	-49.3	1.4	17.6	nt	13.8	6.2	nt	nt
Cc1cc(C=NNc2ccc([N+](=O)[O-])cn2)c(C)n1-c1cccc(C(=O)O)c1	nt	nt	nt	nt	nt	14.8	nt	nt
COc1ccc(Nc2sc(C(=O)Nc3cccc(Cl)c3)c(N)c2C(=O)Nc2ccccc2OC)cc1	nt	11.7*	11.4	3.6	9.5	nt	0.7	5.8
CC(=NNc1nc(C)c(C)s1)c1ccc([N+](=O)[O-])cc1	nt	nt	nt	nt	nt	4.8	nt	nt
O=C(N/N=C\c1c(O)ccc2ccccc12)c1ccc(Cn2cccn2)o1	43.1	18.5*	12.4	2.4	5.4	nt	-3.5	14.9
COc1cc(/C=C/C(=O)Nc2cc(C(F)(F)F)ccc2Cl)cc(OC)c1OC	14.8	9.9*	4.9	-0.1	5.2	-25.5	3.9	3.1
Cc1ccc(C)c(COC(=O)c2cc(S(=O)(=O)N3CCCCC3)ccc2N2CCOCC2)c1	3.1	2.0	0.5	3.8	-1.6	-0.7	nt	nt
Nc1ccccc1C(=O)N1CCc2ccccc21	-7.8	10.2*	11.8	-0.9	2.9	2.5	-2.6	-3.8
COc1cc(C(C)=O)ccc1COc1ccc(C(=O)O)cc1OC	-7.4	11.4*	-3.2	-1.7	-0.5	3.6	-0.8	-1.1
COc1ccc(C(CCN2CCN(c3ccccc3)CC2)c2c(OC)cc(OC)c3c(-c4ccccc4)cc(=O)oc23)cc1 (stereo not given)	-1.7	4.3	-2.6	-3.2	8.3	-1.1	nt	nt
Cc1cc(C)cc(OCC(=O)N(C)CC(=O)Nc2ccc(Cl)c(C(F)(F)F)c2)c1	7.6	10.4*	7.0	nt	4.4	2.2	4.9	6.9
Cc1cc(C=NNc2ncnc(N)c2[N+](=O)[O-])c(C)n1-c1ccccc1	nt	nt	nt	nt	nt	11.9	nt	nt
O=C(O)c1cc2nc(-c3ccccc3)cc(-c3ccccc3)n2n1	5.1	-0.6	12.3	3.7	2.5	-42.6	nt	nt
CC(C)C[C@H](NC(=O)c1[nH]cnc1C(=O)Nc1ccccc1)C(=O)OC(C)(C)C	-9.1	9.8*	14.8	6.5	7.4	28.2*	7.4	6.5
COc1cc(Br)c(C(=O)c2nccc3cc(OC)c(OC)cc23)cc1OC	-103.8	13.7*	26.0	103.0*	-3.1	nt	43.3*	5.5
NS(=O)(=O)c1ccc(NCc2c(F)cccc2Cl)cc1	nt	nt	nt	nt	nt	6.9	nt	nt
O=C(Nc1c(C(=O)NCc2ccco2)cnn1-c1ccccc1)c1cccc(F)c1	-8.3	10.5*	2.1	-0.8	-2.8	-0.7	-7.0	-4.5
COC(=O)/C(C#N)=C/c1c(N2CCN(c3ccccc3)CC2)nc2c(C)cccn2c1=O	-0.8	nt	nt	nt	nt	4.1	nt	nt
